Laboratory results from ChEMBL document CHEMBL1123750, “Imidazole anticonvulsants: structure-activity relationships of [(biphenylyloxy)alkyl]imidazoles” (1987).

Tests used:
Assay type in all cases: functional
[1] = tested on: Mus musculus; assay: Effective dose to produce anticonvulsant activity using maximal electroshock assay (MES) evaluated in mice after oral administration
In short: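 Mice given oral doses as a suspension in 5% acacia/water. Corneal electroshock (40 mA, 0.1 s, ac). Retest at the time of peak effect with at least four doses, 12 mice per dose. ED50 is for prevention of tonic-extensor convulsions, by Litchfield–Wilcoxon with 95% confidence limits.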

[2] = tested on: Mus musculus; assay: Effective dose to produce anticonvulsant activity using horizontal screen test (HS) evaluated in mice after oral administration
In short: (§1)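 Fasted male CF1 mice (20–25 g), oral suspension in 5% acacia/water. Each mouse placed on a screen, rod rotated 180°, and return to the top within 1 min scored. Peak time found at 0.5–4 h. Retest at that time with at least four doses, 12 mice per dose. ED50 by Litchfield–Wilcoxon with 95% confidence limits.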

[3] = tested on: Mus musculus; assay: Anticonvulsant activity using hexobarbital-induced (100 mg/kg dose was administered intraperitoneally) sleeping time assay evaluated in mice
In short: (§2)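 Groups of 10 fasted mice dosed orally with test compound in 5% acacia/water; at the previously determined time of peak effect, hexobarbital given ip, solubilized with stoichiometric NaOH. Duration of loss of righting reflex monitored. Mean ± SEM for 10 animals, compared against vehicle controls.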

[4] = tested on: Mus musculus; assay: Time to peak anticonvulsant effect (TPE) evaluated in mice after oral administration
In short: (§3)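 Three groups of mice given a range of oral doses in 5% acacia/water. Challenged by corneal MES (40 mA, 0.1 s, ac) at 0.5, 1, 2, 3 and 4 h posttreatment. Time of peak protection against seizures recorded.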

[5] = tested on: Mus musculus; assay: Anticonvulsant activity using hexobarbital-induced (100 mg/kg dose was administered intraperitoneally)sleeping time assay evaluated in mice; in short: as §2
[6] = tested on: Mus musculus; assay: Anticonvulsant activity using hexobarbital-induced (100 mg/kg dose was administered intraperitoneally) sleeping time assay evaluated in mice after oral administration; in short: as §2
[7] = tested on: Mus musculus; assay: Time to peak anticonvulsant effect (TPE) was determined in mice after oral administration; in short: as §3
[8] = tested on: Mus musculus; assay: Effective dpse to produce anticonvulsant activity using horizontal screen test (HS) evaluated in mice after oral administration; in short: as §1

Row | SMILES | ED50 [1] | ED50 [2] | Hexobarb ST [3] | TPE [4] | Hexobarb ST [5] | Hexobarb ST [6] | TPE [7] | ED50 [8]
1 | CC(O)(Cn1ccnc1)c1ccc2c(c1)Cc1ccccc1-2 (centres undefined) | 10 mg/kg |  |  |  |  |  |  | 
2 | c1ccc(OCCn2ccnc2)cc1 | 130 mg/kg | > 280 mg/kg | 434.2 min | 4 h |  |  |  | 
3 | Cl.c1ccc(-c2ccccc2OCCCCn2ccnc2)cc1 | 29.8 mg/kg | > 200 mg/kg | 124.3 min | 0.5 h |  |  |  | 
4 | Cl.c1ccc(-c2ccc(OCCn3ccnc3)cc2)cc1 | 44 mg/kg | > 400 mg/kg |  | 2 h | 697.5 min |  |  | 
5 | Cl.c1ccc(-c2cccc(OCCn3ccnc3)c2)cc1 | 20.5 mg/kg | > 200 mg/kg | 334 min | 4 h |  |  |  | 
6 | Cl.c1ccc(-c2ccccc2OCCn2ccnc2)cc1 | 15.5 mg/kg | 320 mg/kg |  |  |  | 252.1 min | 1 h | 
7 | Cl.c1ccc(-c2ccccc2OCCCn2ccnc2)cc1 | 21.3 mg/kg | > 280 mg/kg | 126.7 min | 1 h |  |  |  | 
8 | O=C(Cn1ccnc1)c1ccc2ccccc2c1 [NAFIMIDONE] | 56 mg/kg |  |  |  |  |  |  | 
9 | O=C1NC(=O)C(c2ccccc2)(c2ccccc2)N1 [PHENYTOIN] | 9.4 mg/kg |  |  | 1 h |  |  |  | 210 mg/kg
